Runt-SMMHC FRET: inhibitors of RUNX1 Runt–CBFb-SMMHC binding, primary screen, biochemical, FRET, Cerulean-Runt, Venus-CBFb-SMMHC, uHTS; inhibition, % at 20 µM; 0.74% of 220,000 active; Cerulean-Runt/Venus-CBFb-SMMHC FRET ratio 530/480, 1 h; Runt-related transcription factor 1 (Homo sapiens) + Core-binding factor subunit beta …; AID 1434, 2008;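 active = mean inhibition across duplicate retests at 20 µM reaching about 50%, limit read from the data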;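 note: 0% = DMSO wells and 100% = wells with excess untagged CBFb-SMMHC; inhibitors lower the FRET ratio by blocking Runt binding to CBFb-SMMHC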
Hck Nef HTS: inhibitors of Nef-activated human Hck kinase, primary screen, biochemical, Z-Lyte FRET, 384-well, Hck-YEEI; Tyrosine-protein kinase HCK (Homo sapiens), P08631; Recombinant Hck-YEEI plus Nef, Z-Lyte FRET kinase assay; inhibition, % at 20 µM; 0.68% of 220,000 active; AID 463187, 2010;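 active = Hck-Nef kinase inhibition above about 50%, limit read from the data; inactive = inhibition below that limit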;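 note: 0% = DMSO with Hck plus Nef and 100% = Hck alone without Nef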
Tb hexokinase: Trypanosoma brucei hexokinase 1 inhibitors, primary screen, biochemical, G6PDH-coupled NADH absorbance, MLSCN library; recombinant TbHK1, G6PDH-coupled NADH A340; hexokinase 1 [Trypanosoma brucei]; inhibition, % at 10 µM; 0.11% of 220,000 active;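 active = inhibition of 50% or more in the single-dose primary screen; inactive = inhibition below 50%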
14-3-3 Bad inh: inhibitors of 14-3-3 zeta/Bad binding, primary screen, biochemical, TR-FRET, bovine 14-3-3 zeta; 14-3-3 protein zeta/delta (Bos taurus), P63103; TR-FRET 14-3-3zeta/Dy647-pBad peptide displacement, 1 h; inhibition, % at 21.7 µM; AID 781, 2007; 0.71% of 220,000 active;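 active = inhibition above about 70%, limit read from the data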;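 note: 0% = full 14-3-3 plus peptide FRET controls and 100% = background without 14-3-3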
Target sequence (P63103 whole entry, looked up): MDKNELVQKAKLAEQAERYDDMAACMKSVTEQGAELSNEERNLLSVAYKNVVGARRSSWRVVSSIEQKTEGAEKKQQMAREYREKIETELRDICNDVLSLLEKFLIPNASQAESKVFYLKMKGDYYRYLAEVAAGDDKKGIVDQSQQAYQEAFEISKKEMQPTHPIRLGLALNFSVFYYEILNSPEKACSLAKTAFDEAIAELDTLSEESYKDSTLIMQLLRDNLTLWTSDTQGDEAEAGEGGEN
RanGTP-Imp inh: inhibitors of RanGTP-importin-beta interaction, primary screen, biochemical, FRET, CFP-Ran, YFP-importin-beta, homogeneous. Ran GTPase (GTP-bound) - importin-beta complex. cell-free CFP-Ran/YFP-importin-beta FRET ratio. inhibition, % (test concentration not listed). 1.1% of 300,000 active. AID 2216, 2009;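 active = more than half of the replicate wells show a fall in the fluorescence ratio signal beyond about 16%, limit read from the data, passing the limit was not always enough; inconclusive = exactly half of the replicate wells pass the set limit; inactive = fewer than half of replicates pass the limit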;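 note: 0% = DMSO wells and 100% = Ran loaded with GDP instead of GTP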
Runt-CBFb FRET: inhibitors of RUNX1 Runt–CBFb binding, primary screen, biochemical, FRET, Cerulean-Runt, Venus-CBFb, uHTS; Runt-related transcription factor 1 (Homo sapiens) + Core-binding factor subunit beta …; Cerulean-Runt/Venus-CBFb FRET ratio 530/480, 1 h; inhibition, % at 20 µM; 0.46% of 220,000 active;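 active = inhibition over about 50% at 20 µM in the single-dose screen, limit read from the data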;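 note: 0% = DMSO wells and 100% = excess unlabeled CBFb competitor control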
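System: Cerulean-labeled Runt domain protein | Quantity: 100 nM of each labeled protein | Schedule: 1 h compound exposure, room temperature | Detection: Fluorescence energy transfer, 422 nm excitation, 530/480 nm emission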
* marks the source's active call; other numbers are inactive results; ? = inconclusive; · = not tested or not shown; ! = a repeat was not active; [ ] = remark or other dose. Most compounds without a hit are left out; they make up all but 2.2% or so of the library.

SMILES | Runt-SMMHC FRET | Hck Nef HTS | Tb hexokinase | 14-3-3 Bad inh | RanGTP-Imp inh | Runt-CBFb FRET
CCN1C[C@]2(C)CC[C@H](OC)[C@]34C2[C@H](OC(C)=O)[C@@]2(OCO[C@@]25C[C@H](OC)[C@H]2C[C@]3(O)C5[C@H]2OC)[C@@H]14 | · | · | · | · | -2 | ·
COC(=O)C1=C(c2cc3ccccc3o2)C[C@@H]2CC[C@H]1N2C(=O)NCc1ccco1 | · | · | · | · | 2 | ·
C[N+]1(C)C2CCC1CC(OC(=O)C(CO)c1ccccc1)C2 (stereo unspecified) | -1 | 1 | -1 | 91* | -4 | ·
CNCC1(c2ccccc2)CCCC1 | -2 | -1 | 3 | -5 | ? | 2
Cc1ccc(N2C(=O)NC(=O)/C(=C/c3ccoc3)C2=O)cc1 | -18 | 55* | 14 | 75* | · | -127
COC[C@]12CN(C)C3C4[C@H](OC)[C@H]1C3([C@@H](OC)C[C@H]2O)[C@@H]1C[C@@]2(O)[C@H](OC(=O)c3ccccc3)[C@@H]1[C@]4(OC(C)=O)[C@@H](O)[C@@H]2OC | · | · | · | · | 5 | ·
O=C1NC(=O)C2=Cc3ccc(O)cc3OC2(O)N1 (stereo unspecified) | 90* | 19 | -18 | -6 | · | 3
C=CCn1c(O)c(C(CC)=Nc2ccc(N(C)C)cc2)c(=O)[nH]c1=O | 0 | 14 | -5 | -10 | -2 | 22
COCCNC(=O)c1c(N)n(Cc2ccco2)c2nc3ccccc3nc12 | 42 | 48 | -21 | 9 | 90* | 58*
C=C1[C@@H](OC(C)=O)[C@]23C[C@@H]1[C@@H](OC(C)=O)CC2[C@]12C4C[C@H]3[C@H]1N(CC)C[C@]4(C)CC[C@@H]2O (stereo partly specified) | · | · | · | · | 2 | ·
O=C(N/N=C/c1c(O)n(CCc2ccccc2)c(=O)[nH]c1=O)c1ccccc1 | 3 | 13 | -34 | -23 | -3 | 1
O=C1NC(=O)C(=Cc2ccc(-c3cc(Cl)ccc3[N+](=O)[O-])o2)C(=O)N1 | 37 | 61* | -11 | 79* | -1 | 39
COc1ccc(CCNC(=O)c2c(N)n(CCN3CCOCC3)c3nc4ccccc4nc23)cc1 | 83* | 47 | -32 | -8 | 69* | 67*
COC(=O)C1=C(c2ccccc2)C[C@@H]2CC[C@H]1N2C(=O)NC1CCCCC1 | · | · | · | · | -2 | ·
CC(C)c1ccc(-n2c(O)c(/C=N/NC(=O)c3ccccc3O)c(=O)[nH]c2=S)cc1 | 59* | 7 | -7 | -2 | 3 | 21
O=C1NC(=S)NC(=O)C1=Cc1ccc(Br)s1 | · | · | · | · | 0 | ·
O=C(NCCN1CCOCC1)c1ccc(Cl)nc1Cl | 0 | 8 | 8 | 2 | 10 | 0
CCNCC1(c2ccc(OC)c(OC)c2)CCCC1 | 24 | 2 | 1 | 3 | 60* | 12
Cc1nc2ccccc2c(=O)n1/N=C/c1cc(Br)cc(Br)c1O | · | · | · | · | -24 | ·
O=C(COC(=O)Cc1ccccc1)Nc1cccnc1Cl | -2 | 15 | 0 | 1 | -2 | 1
O=c1ccc2cc(O[C@@H]3O[C@@H](CO)[C@H](O)[C@@H](O)[C@@H]3O)c(O)cc2o1 | · | · | · | · | 102* | ·
CC1=NN(c2ccccc2)C(=O)C1/C=C1\C(=O)NC(=O)N(c2cc(C)cc(C)c2)C1=O (stereo unspecified) | -8 | 6 | -11 | 61 | 7 | -4
CC(C)(C)OC(=O)c1c(N)n(Cc2ccco2)c2nc3ccccc3nc12 | 59* | 36 | -15 | -1 | 32* | 71*
C[N+]1(C)[C@@H]2CC[C@H]1CC(OC(=O)C(CO)c1ccccc1)C2 (stereo partly specified) | 1 | -4 | 1 | -3 | 5 | -1
CCn1c(O)c(/C=N/NC(=O)c2ccccc2)c(=O)n(CC)c1=S | 70* | 10 | -24 | 0 | 11 | 36
SMILES | Runt-SMMHC FRET | Hck Nef HTS | Tb hexokinase | 14-3-3 Bad inh | RanGTP-Imp inh | Runt-CBFb FRET
O=C(Cc1ccccc1)OCCNC(=O)c1cccnc1 | -3 | -17 | 17 | 71* | 4 | -1
O=C(N/N=C/c1c(O)n(Cc2ccc(F)cc2)c(=S)[nH]c1=O)c1ccncc1 | 84* | -53 | -26 | -11 | 10 | 69*
COC(=O)C1=C(N)Oc2cc(C)oc(=O)c2C12C(=O)Nc1ccccc12 (stereo unspecified) | -7 | 12 | -4 | -1 | 2 | 0
O=C1CN(O)C(c2ccccc2Cl)=c2cc(Br)ccc2=N1 | · | · | · | · | -1 | ·
O=c1[nH]c(=S)n(C2CCCCC2)c(O)c1/C=N/N1CCOCC1 | -1 | -2 | -61 | -10 | -6 | -2
C=CC1CN2CCC1CC2c1[nH]c2ccccc2c1CCO (stereo unspecified) | -2 | 0 | 2 | -15 | 4 | 0
O=C(Cc1ccccc1)OCCN1CCOCC1 | 6 | 5 | 5 | -12 | 2 | 0
COc1cc(CN2CCN(C(=O)COc3ccccc3)CC2)cc(OC)c1OC | 0 | 2 | 5 | 78* | -1 | 2
Cc1cccc(N2CCc3c2nc2ccccc2c3N)c1 | -11 | 3 | -18 | 78*![fluorescence artefact?] | -1 | 20
CCn1c(O)c(/C=N/NC(=O)c2ccncc2)c(=O)[nH]c1=S | 82* | 7 | 20 | -23 | 5 | 28
COc1ccccc1CN1CCN(C(=O)COc2cccc(C)c2)CC1 | 2 | 1 | -5 | 42 | 3 | -1
O=C(COc1ccccc1)N1CCN(Cc2c[nH]c3ccccc23)CC1 | -4 | 0 | -9 | 81* | 3 | -3
CCCCn1c(N)c(C(=O)NCCN2CCOCC2)c2nc3ccccc3nc21 | 65* | 42 | -17 | -11 | 83* | 21
O=C(/C=C/c1ccc(F)cc1)NC(=S)N1C[C@H]2C[C@H](C1)c1cccc(=O)n1C2 | · | · | · | · | 3 | ·
CCC(C)n1c(O)c(/C=N/NC(=O)c2ccncc2)c(=O)[nH]c1=S (stereo unspecified) | 77* | 10 | 21 | -16 | -2 | 44
COC(=O)c1ccc(CN2CCN(Cc3ccccc3)CC2)cc1 | 1 | 4 | 5 | 76* | -2 | -1
CC1=NN(c2ccccc2)C(=O)C1/C=C1/C(=O)NC(=O)N(c2cc(C)cc(C)c2)C1=O (stereo unspecified) | -9 | -1 | -4 | 75* | 4 | -6

Assay outcomes: PubChem BioAssay, several laboratories
